30 compounds from ChEMBL document CHEMBL3407462, “Further insights into the SAR of α-substituted cyclopropylamine derivatives as inhibitors of histone demethylase KDM1A” (Eur J Med Chem, 2015) can be followed below.

Experiment [1] deals with LSD1/CoREST complex (Homo sapiens, UniProt O60341). The experiment in a line: Inhibition of human recombinant KDM1A/CoREST complex expressed in Escherichia coli using mono-methylated H3-K4 peptide containing 21 amino acids as substrate preincubated for 15 mins followed by substrate addition measured for 12 mins by fluorescence assay. In a few lines: (§1)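 KDM1A/CoREST co-purified from E. coli as separate proteins; 20 nM complex preincubated 15 min at RT with inhibitor, 50 µM Amplex UltraRed and 0.023 µM HRP in 50 mM Tris-HCl pH 8.0, 0.05 mg/ml BSA. Reaction started with 4.5 µM H3K4me1 21-mer peptide. H2O2 release read by fluorescence (ex 510/em 595 nm) for 12 min, aerobic. Tested twice in duplicate; IC50 reported.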

Experiment [2] deals with LSD1/CoREST complex (Homo sapiens) (UniProt O60341+Q9UKL0). The experiment can be described thus: Inhibition of human recombinant KDM1A/CoREST complex expressed in Escherichia coli using mono-methylated H3-K4 peptide containing 21 amino acids as substrate up to 100 uM preincubated for 15 mins followed by substrate addition measured for 12 mins by fluorescence assay. In a few lines:
as §1

pIC50: −log10 of the molar value. Calls of active or inactive are those of the source. The calls are words filed in the database; no cut-off is given here.

LSD1/CoREST complex (Homo sapiens), sequence (Q9UKL0 whole entry, looked up, other chains not shown): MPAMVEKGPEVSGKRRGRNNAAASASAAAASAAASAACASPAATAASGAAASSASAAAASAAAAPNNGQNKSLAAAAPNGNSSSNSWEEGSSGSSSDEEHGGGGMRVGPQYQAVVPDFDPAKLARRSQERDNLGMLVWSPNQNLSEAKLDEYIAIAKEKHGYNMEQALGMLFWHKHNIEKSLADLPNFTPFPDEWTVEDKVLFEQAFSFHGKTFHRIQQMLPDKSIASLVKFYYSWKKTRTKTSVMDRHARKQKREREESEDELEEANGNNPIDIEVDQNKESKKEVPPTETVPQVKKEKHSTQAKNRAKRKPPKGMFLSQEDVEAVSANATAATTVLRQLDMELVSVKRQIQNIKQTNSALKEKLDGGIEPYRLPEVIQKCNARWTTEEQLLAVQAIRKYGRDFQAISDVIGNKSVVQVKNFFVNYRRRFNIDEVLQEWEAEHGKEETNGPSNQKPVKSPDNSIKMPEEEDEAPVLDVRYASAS

The term pIC50 denotes the IC50 on a negative log10 scale, so that one unit is a factor of ten. `CC[C@]1(N)C[C@@H]1c1ccc(OC(F)(F)F)cc1` (racemic): the negative logarithm of the IC50 (pIC50) in experiment [1] was 5.94. Still for that read-out and setting: the value for `N[C@@]1(c2ccccc2)C[C@@H]1c1ccc(Cl)cc1` (mixture of isomers) was 6.26.

As to `N[C@@]1(CCc2ccccc2)C[C@@H]1c1ccc(Cl)cc1` (racemic), the negative-log IC50 (pIC50) in experiment [1] is 7.02.

Take `N[C@@]1(Cc2ccc3ccccc3c2)C[C@@H]1c1cccc(Br)c1` (racemic): the pIC50 in experiment [1] was 6.60. As for `N[C@@]1(Cc2ccccc2)C[C@@H]1c1ccc(F)cc1` (mixture of isomers), the pIC50 in experiment [1] is 5.98. The same measure, in the same setting: the value for `CC[C@]1(N)C[C@@H]1c1ccc(C(F)(F)F)cc1` (racemic) was 6.61; that for `CC[C@]1(N)C[C@@H]1c1cccc(C(F)(F)F)c1` (racemic) was 6.93. Still for that read-out and setting: the value for `CC[C@]1(N)C[C@@H]1c1ccccc1F` (racemic) was 6.45. The same measure, in the same setting: the value for `CC[C@]1(N)C[C@@H]1c1cccc(Cl)c1` (racemic) was 7.42; that for `N[C@@]1(CCc2ccccc2)C[C@@H]1c1cccc(Br)c1` (mixture of isomers) was 7.03; that for `N[C@@]1(CCc2ccccc2)C[C@@H]1c1ccc(F)cc1` (mixture of isomers) was 6.76. `O=C1NCCN[C@]12C[C@@H]2c1ccccc1`: the inhibition result in experiment [2] was “inactive”. As for `CC[C@]1(N)C[C@@H]1c1cccc(F)c1` (mixture of isomers), in experiment [1], the pIC50 was 7.10. For `N[C@@]1(Cc2ccc3ccccc3c2)C[C@@H]1c1cccc(Cl)c1` (racemic), the negative logarithm of the IC50 (pIC50) in experiment [1] is 6.80.

With `N[C@@]1(Cc2ccccc2)C[C@@H]1c1ccc(Br)cc1` (racemic), the pIC50 in experiment [1] was 6.73. For `CC[C@]1(N)C[C@@H]1c1ccc(Br)cc1` (mixture of isomers), the pIC50 in experiment [1] is 6.92. Consider `N[C@@]1(c2ccccc2)C[C@@H]1c1ccc(Br)cc1` (racemic), for which the negative-log IC50 (pIC50) in experiment [1] is 7.33. As to `CC[C@]1(N)C[C@@H]1c1cccc(OC)c1` (mixture of isomers), in experiment [1], the negative-log IC50 (pIC50) was 6.91.

On to `N[C@@]1(CCc2ccccc2)C[C@@H]1c1ccc(Br)cc1` (racemic), for which, in experiment [1], the pIC50 was 7.00. On to `N[C@@]1(Cc2ccc3ccccc3c2)C[C@@H]1c1ccc(F)cc1` (racemic), for which the negative-log IC50 (pIC50) in experiment [1] is 6.19. Consider `N[C@@]1(Cc2ccc3ccccc3c2)C[C@@H]1c1ccc(Cl)cc1` (racemic), for which the pIC50 in experiment [1] is 6.58. The same measure, in the same setting: under `CC[C@]1(N)C[C@@H]1c1ccc(Br)c(F)c1` (racemic) stands 7.46; under `CC[C@]1(N)C[C@@H]1c1ccc(Cl)cc1` (mixture of isomers), 6.75.

In the case of `O=C1COC[C@]2(C[C@H]2c2ccccc2)N1`, the inhibition entry in experiment [2] is “inactive”. On to `CC[C@]1(N)C[C@@H]1c1ccccc1Cl` (racemic), for which, in experiment [1], the pIC50 is 6.59. The same measure, in the same setting: under `CC[C@]1(N)C[C@@H]1c1ccccc1Br` (mixture of isomers) stands 6.46; under `CC[C@]1(N)C[C@@H]1c1cccc(Br)c1` (racemic), 7.51. As to `CC[C@]1(N)C[C@@H]1c1ccc(F)cc1` (mixture of isomers), the negative logarithm of the IC50 (pIC50) in experiment [1] is 5.99. Still for that read-out and setting: under `N[C@@]1(Cc2ccccc2)C[C@@H]1c1ccc(Cl)cc1` (mixture of isomers) stands 6.64; under `N[C@@]1(Cc2ccc3ccccc3c2)C[C@@H]1c1ccc(Br)cc1` (mixture of isomers), 6.55.
